In ChEMBL document CHEMBL3085628, “Identification of CB1/CB2 ligands from Zanthoxylum bungeanum” (J Nat Prod, 2013):

Tests used:
Homo sapiens = organism: Homo sapiens; test: Selectivity ratio of IC50 for human CB1 receptor to IC50 for human CB2 receptor
Cannabinoid receptor 2 [1] = target: T1, Cannabinoid receptor 2 (Homo sapiens, UniProt P34972); test: Inhibition of human CB2 receptor internalization expressed in CHO cells assessed as inhibition of [3H]-CP55940 uptake preincubated for 1 hr followed by radioligand addition measured after 1 hr by liquid scintillation counting analysis relative to control; assay type: cell-based; set-up: concentration or dose not given beside the values; conditions: concentration not given here
Method in brief: (§1)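 CHO cells stably expressing human CB1 or CB2 grown 24 h at 2.0 × 10^5 cells/mL in DMEM/F12 with 10% FBS. They were preincubated 1 h with serial dilutions (top 5.0 μM for CB1, 10 μM for CB2; DMSO <0.1% final), then given 1 h 10 nM [3H]-Win 55,212-2 (CB1) or 2 nM [3H]-CP 55,940 (CB2). Cells were washed, NaOH-lysed and scintillation-counted. Uptake normalized to no-compound wells; sigmoid fit; mean ± SE, n = 6.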

Cannabinoid receptor 2 [2] = target: T1, Cannabinoid receptor 2; test: Displacement of [3H]-CP55940 from human CB2 receptor expressed in CHO cells preincubated for 1 hr followed by radioligand addition measured after 1 hr by liquid scintillation counting analysis; assay type: cell-based; method in brief: as §1
Cannabinoid receptor 1 [3] = target: T2, Cannabinoid receptor 1 (Homo sapiens, UniProt P21554); test: Inhibition of human CB1 receptor internalization expressed in CHO cells assessed as inhibition of [3H]-Win55212-2 uptake preincubated for 1 hr followed by radioligand addition measured after 1 hr by liquid scintillation counting analysis relative to control; assay type: cell-based; set-up: concentration or dose not given beside the values; conditions: concentration not given here; method in brief: as §1
Cannabinoid receptor 1 [4] = target: T2, Cannabinoid receptor 1; test: Displacement of [3H]-Win55212-2 from human CB1 receptor expressed in CHO cells preincubated for 1 hr followed by radioligand addition measured after 1 hr by liquid scintillation counting analysis; assay type: cell-based; method in brief: as §1
Cannabinoid receptor 2 [5] = target: T1, Cannabinoid receptor 2; test: Agonist activity at CB2 receptor (unknown origin) at 10 uM after 90 to 180 mins by beta-arrestin assay relative to control
[6] = target: T3, Follicle-stimulating hormone receptor (Homo sapiens) (UniProt P23945); test: Antagonist activity at FSHR (unknown origin) at 10 uM after 3 to 5 hrs by beta-arrestin assay relative to control
T3 sequence (whole entry): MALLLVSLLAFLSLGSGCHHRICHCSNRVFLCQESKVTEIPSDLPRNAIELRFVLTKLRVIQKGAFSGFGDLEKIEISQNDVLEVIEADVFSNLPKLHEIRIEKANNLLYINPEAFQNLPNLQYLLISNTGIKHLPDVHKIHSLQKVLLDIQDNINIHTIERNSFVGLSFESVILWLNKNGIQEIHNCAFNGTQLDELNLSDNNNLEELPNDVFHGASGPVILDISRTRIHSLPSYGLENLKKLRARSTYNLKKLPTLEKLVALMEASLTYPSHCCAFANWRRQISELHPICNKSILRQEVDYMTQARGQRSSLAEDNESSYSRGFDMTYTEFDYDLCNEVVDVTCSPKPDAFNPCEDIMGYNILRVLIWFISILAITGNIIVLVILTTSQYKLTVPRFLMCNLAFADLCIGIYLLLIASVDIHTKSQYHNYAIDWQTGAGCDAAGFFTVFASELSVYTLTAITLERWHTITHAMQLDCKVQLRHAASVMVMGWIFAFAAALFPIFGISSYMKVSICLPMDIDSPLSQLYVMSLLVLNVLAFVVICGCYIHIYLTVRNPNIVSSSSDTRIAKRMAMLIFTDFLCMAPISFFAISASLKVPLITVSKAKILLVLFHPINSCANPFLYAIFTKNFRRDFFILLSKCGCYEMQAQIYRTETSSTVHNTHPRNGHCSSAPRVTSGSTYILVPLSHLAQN

Cannabinoid receptor 1 [7] = target: T2, Cannabinoid receptor 1; test: Antagonist activity at CB1 receptor (unknown origin) at 10 uM after 3 to 5 hrs by beta-arrestin assay relative to control
[8] = target: T4, Prolactin-releasing peptide receptor (Homo sapiens) (UniProt P49683); test: Antagonist activity at PRLHR (unknown origin) at 10 uM after 3 to 5 hrs by beta-arrestin assay relative to control
T4 sequence (whole entry): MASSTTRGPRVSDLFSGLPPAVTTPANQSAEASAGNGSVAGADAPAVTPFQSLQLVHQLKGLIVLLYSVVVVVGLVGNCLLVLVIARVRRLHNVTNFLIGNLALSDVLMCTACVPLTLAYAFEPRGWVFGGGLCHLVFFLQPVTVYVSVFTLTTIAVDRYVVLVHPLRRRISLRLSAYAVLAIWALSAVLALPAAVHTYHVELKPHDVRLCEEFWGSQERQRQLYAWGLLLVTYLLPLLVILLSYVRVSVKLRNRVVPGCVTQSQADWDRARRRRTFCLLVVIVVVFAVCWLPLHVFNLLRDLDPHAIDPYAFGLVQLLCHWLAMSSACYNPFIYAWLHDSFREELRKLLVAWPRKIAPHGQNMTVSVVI

Cannabinoid receptor 2 [9] = target: T1, Cannabinoid receptor 2; test: Antagonist activity at CB2 receptor (unknown origin) at 10 uM after 3 to 5 hrs by beta-arrestin assay relative to control
[10] = target: Prostaglandin E2 receptor EP2 subtype (Homo sapiens) (UniProt P43116); test: Agonist activity at PTGER2 (unknown origin) at 10 uM after 90 to 180 mins by beta-arrestin assay relative to control
[11] = target: T5, Relaxin-3 receptor 1 (Homo sapiens) (UniProt Q9NSD7); test: Agonist activity at RXFP3 (unknown origin) at 10 uM after 90 to 180 mins by beta-arrestin assay relative to control
T5 sequence (whole entry): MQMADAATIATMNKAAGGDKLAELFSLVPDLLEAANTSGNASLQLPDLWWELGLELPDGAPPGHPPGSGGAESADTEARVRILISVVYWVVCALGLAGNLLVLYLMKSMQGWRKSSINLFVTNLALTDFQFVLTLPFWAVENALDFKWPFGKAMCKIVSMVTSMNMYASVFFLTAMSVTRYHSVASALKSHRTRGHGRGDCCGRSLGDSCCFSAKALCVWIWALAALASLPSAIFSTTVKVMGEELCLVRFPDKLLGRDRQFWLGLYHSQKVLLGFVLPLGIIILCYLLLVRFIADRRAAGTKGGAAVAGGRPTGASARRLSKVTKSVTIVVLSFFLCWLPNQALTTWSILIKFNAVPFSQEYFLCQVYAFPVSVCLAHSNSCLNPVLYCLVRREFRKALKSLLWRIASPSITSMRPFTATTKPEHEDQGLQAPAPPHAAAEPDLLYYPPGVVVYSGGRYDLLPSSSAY

[12] = target: Histamine H4 receptor (Homo sapiens) (UniProt Q9H3N8); test: Agonist activity at HRH4 (unknown origin) at 10 uM after 90 to 180 mins by beta-arrestin assay relative to control
[13] = target: T6, G-protein coupled receptor 151 (Homo sapiens) (UniProt Q8TDV0); test: Agonist activity at GPR151 (unknown origin) expressed in CHO-K1 cells at 10 uM after 90 to 180 mins by beta-arrestin assay relative to control; assay type: cell-based
T6 sequence (whole entry): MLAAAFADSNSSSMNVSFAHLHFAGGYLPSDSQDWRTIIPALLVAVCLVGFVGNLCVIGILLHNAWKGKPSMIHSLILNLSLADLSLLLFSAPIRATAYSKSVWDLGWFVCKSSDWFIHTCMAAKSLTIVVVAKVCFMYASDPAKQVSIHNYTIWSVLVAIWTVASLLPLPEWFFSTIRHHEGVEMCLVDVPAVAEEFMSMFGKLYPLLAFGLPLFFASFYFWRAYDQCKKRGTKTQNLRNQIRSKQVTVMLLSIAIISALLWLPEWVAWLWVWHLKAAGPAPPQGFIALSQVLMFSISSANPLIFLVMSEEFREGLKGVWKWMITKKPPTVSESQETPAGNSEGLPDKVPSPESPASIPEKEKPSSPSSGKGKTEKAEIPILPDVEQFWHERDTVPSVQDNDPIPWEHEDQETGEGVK

[14] = target: T7, Probable G-protein coupled receptor 132 (Homo sapiens) (UniProt Q9UNW8); test: Agonist activity at GPR132 (unknown origin) expressed in CHO-K1 cells at 10 uM after 90 to 180 mins by beta-arrestin assay relative to control; assay type: cell-based
T7 sequence (whole entry): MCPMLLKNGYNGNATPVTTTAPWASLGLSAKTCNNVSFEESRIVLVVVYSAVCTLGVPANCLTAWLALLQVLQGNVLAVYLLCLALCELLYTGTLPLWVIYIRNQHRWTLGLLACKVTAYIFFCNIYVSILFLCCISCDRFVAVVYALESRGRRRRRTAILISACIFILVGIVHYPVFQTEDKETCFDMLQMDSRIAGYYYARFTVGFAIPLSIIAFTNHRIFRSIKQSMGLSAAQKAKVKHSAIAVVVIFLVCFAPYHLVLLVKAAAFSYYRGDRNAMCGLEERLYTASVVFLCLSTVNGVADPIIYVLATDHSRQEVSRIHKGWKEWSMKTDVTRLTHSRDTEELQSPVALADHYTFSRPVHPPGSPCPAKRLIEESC

[15] = target: G-protein coupled receptor 55 (Homo sapiens) (UniProt Q9Y2T6); test: Agonist activity at GPR55 (unknown origin) expressed in CHO-K1 cells at 10 uM after 90 to 180 mins by beta-arrestin assay relative to control; assay type: cell-based
[16] = target: T3, Follicle-stimulating hormone receptor (Homo sapiens); test: Agonist activity at FSHR (unknown origin) at 10 uM after 90 to 180 mins by beta-arrestin assay relative to control
[17] = target: T4, Prolactin-releasing peptide receptor (Homo sapiens); test: Agonist activity at PRLHR (unknown origin) at 10 uM after 90 to 180 mins by beta-arrestin assay relative to control
Cannabinoid receptor 1 [18] = target: T2, Cannabinoid receptor 1; test: Agonist activity at CB1 receptor (unknown origin) at 10 uM after 90 to 180 mins by beta-arrestin assay relative to control
Cannabinoid receptor 2 [19] = target: T1, Cannabinoid receptor 2; test: Agonist activity at CB2 receptor (unknown origin) after 90 to 180 mins by beta-arrestin assay

T1 sequence (P34972 whole entry): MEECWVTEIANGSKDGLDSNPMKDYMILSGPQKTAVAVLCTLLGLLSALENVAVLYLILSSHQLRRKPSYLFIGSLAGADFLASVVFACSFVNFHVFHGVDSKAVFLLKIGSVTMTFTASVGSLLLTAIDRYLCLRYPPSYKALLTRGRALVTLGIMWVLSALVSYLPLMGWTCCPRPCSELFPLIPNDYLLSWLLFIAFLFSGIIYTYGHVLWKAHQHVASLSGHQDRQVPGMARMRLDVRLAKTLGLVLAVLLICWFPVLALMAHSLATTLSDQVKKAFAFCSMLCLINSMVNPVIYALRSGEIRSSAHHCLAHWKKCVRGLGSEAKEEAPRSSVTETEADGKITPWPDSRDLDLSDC
T2 sequence (P21554 whole entry): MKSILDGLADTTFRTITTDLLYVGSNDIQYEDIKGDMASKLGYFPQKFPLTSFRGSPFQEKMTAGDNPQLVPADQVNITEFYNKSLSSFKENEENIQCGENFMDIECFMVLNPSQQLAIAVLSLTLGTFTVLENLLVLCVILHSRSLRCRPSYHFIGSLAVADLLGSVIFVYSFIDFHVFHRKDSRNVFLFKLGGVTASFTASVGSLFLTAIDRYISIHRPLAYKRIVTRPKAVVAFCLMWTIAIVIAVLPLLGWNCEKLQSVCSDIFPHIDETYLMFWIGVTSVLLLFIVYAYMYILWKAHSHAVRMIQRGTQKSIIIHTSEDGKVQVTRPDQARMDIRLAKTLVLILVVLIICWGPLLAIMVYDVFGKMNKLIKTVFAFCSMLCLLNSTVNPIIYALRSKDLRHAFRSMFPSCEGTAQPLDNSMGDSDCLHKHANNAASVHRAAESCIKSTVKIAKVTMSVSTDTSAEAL
Prostaglandin E2 receptor EP2 subtype (Homo sapiens), sequence (P43116 whole entry): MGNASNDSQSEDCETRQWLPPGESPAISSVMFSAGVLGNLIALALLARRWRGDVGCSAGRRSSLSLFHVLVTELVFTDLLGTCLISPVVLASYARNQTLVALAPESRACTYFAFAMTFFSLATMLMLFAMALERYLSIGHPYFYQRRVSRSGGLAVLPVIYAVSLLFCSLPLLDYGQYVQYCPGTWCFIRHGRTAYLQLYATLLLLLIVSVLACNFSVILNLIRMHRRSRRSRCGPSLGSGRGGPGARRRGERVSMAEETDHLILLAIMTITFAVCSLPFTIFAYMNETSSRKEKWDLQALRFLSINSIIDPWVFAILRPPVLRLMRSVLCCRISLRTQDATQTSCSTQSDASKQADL
G-protein coupled receptor 55 (Homo sapiens), sequence (Q9Y2T6 whole entry): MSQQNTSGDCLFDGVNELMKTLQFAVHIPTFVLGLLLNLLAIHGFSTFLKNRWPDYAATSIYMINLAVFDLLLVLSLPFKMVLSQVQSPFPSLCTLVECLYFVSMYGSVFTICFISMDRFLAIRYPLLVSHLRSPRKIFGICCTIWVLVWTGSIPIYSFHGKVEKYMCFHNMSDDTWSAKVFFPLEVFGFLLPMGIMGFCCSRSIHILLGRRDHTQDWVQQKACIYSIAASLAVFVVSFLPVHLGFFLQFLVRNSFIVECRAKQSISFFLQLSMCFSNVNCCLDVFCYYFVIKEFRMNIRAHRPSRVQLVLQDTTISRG
Histamine H4 receptor (Homo sapiens), sequence (Q9H3N8 whole entry): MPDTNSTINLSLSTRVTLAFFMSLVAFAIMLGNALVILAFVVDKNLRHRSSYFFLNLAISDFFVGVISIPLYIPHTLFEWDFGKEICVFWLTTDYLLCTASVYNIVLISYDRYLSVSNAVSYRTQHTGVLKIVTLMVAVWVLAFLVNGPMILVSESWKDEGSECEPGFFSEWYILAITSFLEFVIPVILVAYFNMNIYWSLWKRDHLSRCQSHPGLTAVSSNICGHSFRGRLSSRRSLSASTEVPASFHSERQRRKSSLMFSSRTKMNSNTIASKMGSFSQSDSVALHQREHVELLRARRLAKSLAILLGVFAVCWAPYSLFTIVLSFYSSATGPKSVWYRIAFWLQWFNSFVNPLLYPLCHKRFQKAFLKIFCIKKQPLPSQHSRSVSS

Row | Compound | Ratio IC50 (Homo sapiens) | inhibition (Cannabinoid receptor 2 [1]) | IC50 (Cannabinoid receptor 2 [2]) | inhibition (Cannabinoid receptor 1 [3]) | IC50 (Cannabinoid receptor 1 [4]) | also measured
1 | CCCCCCCCC/C=C/C=C/C(=O)NCC(C)(C)O [TETRAHYDROBUNGEANOOL] | 2560 | 73% | 2 nM | 30% | 4600 nM | 
2 | CC/C=C/C/C=C\CC/C=C/C=C/C(=O)NCC(C)(C)O | 0.26 | 62% | 9100 nM | 45% | 2400 nM | 
3 | C/C=C/C=C/C=C\CC/C=C/C(=O)NCC(C)(O)CO (centres undefined) | 0.24 | 65% | 168 nM | 76% | 41 nM | 
4 | C/C=C/C=C/C=C/CC/C=C/C=C/C(=O)NCC(C)C | 0.15 | 57% | 664 nM | 37% | 100 nM | % activity (Cannabinoid receptor 2 [5]): 64%; inhibition [6]: 68%; inhibition (Cannabinoid receptor 1 [7]): 72%; inhibition [8]: 52%; inhibition (Cannabinoid receptor 2 [9]): 15%; Activity [10]: 7%; Activity [11]: 18%; Activity [12]: 18%; Activity [13]: 76%; Activity [14]: 61%; Activity [15]: 67%; Activity [16]: 5%; Activity [17]: 5%; Activity (Cannabinoid receptor 1 [18]): 5%; EC50 (Cannabinoid receptor 2 [19]): 41.7 nM
5 | C/C=C/C=C/C=C/CC/C=C/C(=O)NCC(C)(C)O |  |  | 131 nM |  | 9 nM | 
6 | C/C=C/C=C/C=C\CC/C=C/C(=O)NCC(C)(C)O |  |  | 59 nM |  | 7400 nM | 
7 | C/C=C/C=C/C=C\CC/C=C/C=C/C(=O)NCC(C)(C)O | 0.9 | 65% | 197 nM | 31% | 184 nM | 
8 | C/C=C/C=C/C=C/CC/C=C/C=C/C(=O)NCC(C)(C)O | 6.2 | 34% | 224 nM | 39% | 1390 nM | 
